In general, clearance refers to the volume of plasma or blood freed of the substance per unit of time. A word on the IC50: it is the concentration needed to halve the response being measured. In general, AUC(0-inf) refers to total exposure, with the tail of the curve extrapolated. A higher AUC(0-inf) goes with high exposure. Usually ED50 stands for the midpoint of the dose-response relation. What is called half-life is the time in which the quantity being followed falls by half. A higher half-life goes with slow loss. The term Kd denotes a measure of binding affinity in units of concentration. A high value points to weaker binding. By bioavailability is commonly meant dose-corrected exposure relative to a reference, in per cent. The low end stands for little systemic uptake, the high end for much systemic uptake. The term inhibition denotes the change of the read-out against control, counted positive when it falls. For orientation: Ki means a dissociation constant, usually derived from enzyme kinetics or from competition with a known ligand. A word on the AUC(0-t): it is exposure summed from dosing to a finite time, without extrapolation to infinity. Low values mean low exposure, high ones high exposure. One may read the Papp A→B as the apparent permeability from the apical to the basolateral side of a cell layer. A high value points to fast passage.

In one data set the target is T1, Cytochrome P450 2B6 (Homo sapiens, UniProt P20813).
T1 sequence (P20813 whole entry): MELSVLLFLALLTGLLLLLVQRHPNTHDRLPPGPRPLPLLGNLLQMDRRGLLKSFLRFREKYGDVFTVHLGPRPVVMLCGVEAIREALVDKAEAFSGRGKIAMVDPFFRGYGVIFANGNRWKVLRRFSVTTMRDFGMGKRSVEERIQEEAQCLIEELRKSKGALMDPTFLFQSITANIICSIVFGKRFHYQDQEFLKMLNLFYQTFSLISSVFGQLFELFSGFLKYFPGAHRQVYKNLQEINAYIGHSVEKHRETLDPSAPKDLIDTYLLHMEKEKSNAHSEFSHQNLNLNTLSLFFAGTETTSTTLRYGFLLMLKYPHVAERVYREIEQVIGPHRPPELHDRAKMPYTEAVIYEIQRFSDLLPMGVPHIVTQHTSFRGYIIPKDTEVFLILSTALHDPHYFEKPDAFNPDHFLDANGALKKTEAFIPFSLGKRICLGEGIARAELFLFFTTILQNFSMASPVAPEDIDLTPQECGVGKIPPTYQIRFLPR
Kind of data set: Induction of CYP2B6 in human hepatocytes at 25 uM. Type of data set: ADME, cell-based, Hepatocyte.

Data set [1] is described as follows: Trough plasma concentration in porcine type 2 collagen-induced arthritis Lewis rat model at 0.01 to 1 mg/kg, po after 24 hrs. The class given is ADME, organism-based. Details: dose 0.01-1 mg/kg, route oral; call rule not given here.
A short description of data set [2]: Clearance in Sprague-Dawley rat at 2 mg/kg, iv. The class given is ADME, organism-based. Details: dose 2 mg/kg, route intravenous. The settings on record: in vivo.
The next data set has as its system Blood. Kind of data set: Inhibition of IL-8 production in TNFalpha challenged human whole blood after 16 to 18 hrs. Type of data set: functional, tissue-based. To be noted: Homo sapiens, Blood; read-out: IC50. Put shortly: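 Heparinized blood from healthy nonmedicated donors, 50% final in RPMI 1640 with 10% human AB serum. Ten-point compound titration preincubated 1 h at 37 C, 5% CO2, then TNF-alpha 1 nM final added for 16-18 h. Plasma IL-8 measured by electrochemiluminescent antibody sandwich assay; IC50 is the mean of at least three independent dose-response curves.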

A short description of data set [3]: Volume of distribution at steady state in Sprague-Dawley rat at 2 mg/kg, iv. Type of data set: ADME, organism-based. Also noted: dose 2 mg/kg, route intravenous. To be noted: in vivo, read-out: Vdss.
The nature of data set [4]: Plasma protein binding in rat by ultrafiltration method. Type of data set: ADME, cell-free. To be noted: read-out: PPB (converted).
Data set [5] is described as follows: AUC (0 to infinity) in Sprague-Dawley rat at 2 mg/kg, po. The class given is ADME, organism-based. Details: time infinity, dose 2 mg/kg, route oral. The settings on record: plasma.
A short description of data set [6]: Plasma protein binding in human by ultrafiltration method. Type of data set: ADME, cell-free. To be noted: read-out: PPB (converted).
Data set [7] addresses T2, Nuclear receptor subfamily 1 group I member 2 (Homo sapiens, UniProt O75469).
T2 sequence (O75469 whole entry): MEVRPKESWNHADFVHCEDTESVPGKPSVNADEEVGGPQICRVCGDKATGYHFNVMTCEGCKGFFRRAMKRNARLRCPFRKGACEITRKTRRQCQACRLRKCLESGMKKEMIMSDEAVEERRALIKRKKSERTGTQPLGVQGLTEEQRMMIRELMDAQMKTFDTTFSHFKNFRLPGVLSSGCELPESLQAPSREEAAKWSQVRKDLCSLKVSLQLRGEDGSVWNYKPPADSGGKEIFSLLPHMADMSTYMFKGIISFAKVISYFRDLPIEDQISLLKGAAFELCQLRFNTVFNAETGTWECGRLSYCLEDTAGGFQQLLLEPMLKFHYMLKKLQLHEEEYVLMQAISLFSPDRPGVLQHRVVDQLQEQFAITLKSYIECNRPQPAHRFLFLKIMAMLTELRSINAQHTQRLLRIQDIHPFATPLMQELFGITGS
Kind of data set: Transactivation of human PXR expressed in HepG2 cells at 10 uM after 24 hrs by luciferase reporter gene assay relative to rifampin. The class given is cell-based. The settings on record: hepg2, 24 h. Put shortly:
(§1)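 HepG2 cells transfected with a CYP3A4-promoter luciferase reporter and human PXR cDNA. Compound added from DMSO stocks to final 2 and 10 μM in buffer and incubated 24 h. Luciferase activity read by chemiluminescence and reported as percent of the rifampin (10 μM) positive control.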
(In general: In a reporter assay the amount or activity of a reporter protein is the signal.)

Data set [8] concerns Rattus norvegicus. Kind of data set: Inhibition of MAPKAP2 phosphorylation in porcine type 2 collagen-induced arthritis Lewis rat ankles at 0.01 to 1 mg/kg, po by Western blotting. Type of data set: functional. To be noted: dose mg/kg 0.01-1. Put shortly: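 Oral dosing once daily for 7 days in collagen-induced arthritic Lewis rats, vehicle 15% HPBCD, 1% HPMC, 1% Pluronic F68, pH 2.2. Ankles (n = 2/group) frozen at sacrifice, pulverized and lysed; 15 μg protein per lane for Western blot with phospho-MK2 antibody. Signal normalized to Akt and expressed as percent of vehicle-treated arthritic control.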
Background: A western blot detects proteins with antibodies after separation by electrophoresis.

Data set [9] can be described thus: Half life in Sprague-Dawley rat at 2 mg/kg, iv. Type of data set: ADME, organism-based. Also noted: dose 2 mg/kg, route intravenous. To be noted: in vivo.
Data set [10] concerns the target T3, Mitogen-activated protein kinase 11 (Homo sapiens, UniProt Q15759). Kind of data set: Binding affinity to p38beta.
Data set [11] can be described thus: Oral bioavailability in Sprague-Dawley rat at 2 mg/kg. Type of data set: ADME, organism-based. To be noted: in vivo.
Data set [12] deals with RAF proto-oncogene serine/threonine-protein kinase (Homo sapiens, UniProt P04049). Kind of data set: Inhibition of RAF1 at 1 uM relative to control.
For data set [13], the target named is T3, Mitogen-activated protein kinase 11. The data set can be described thus: Inhibition of p38beta.
Data set [14] deals with Platelet-derived growth factor receptor alpha (Homo sapiens, UniProt P16234). Kind of data set: Inhibition of PDGFRalpha at 1 uM relative to control.
A short description of data set [15]: AUC (0 to 24 hrs) in porcine type 2 collagen-induced arthritis Lewis rat model at 0.01 to 1 mg/kg, po. Type of data set: ADME, organism-based. Also noted: dose 0.01-1 mg/kg, route oral. The settings on record: in vivo.
The nature of the next data set: in vitro. The settings on record: human, Caco-2.
Data set [16] has as its target T4, Mitogen-activated protein kinase 12 (Homo sapiens, UniProt P53778).
T4 sequence (P53778 whole entry): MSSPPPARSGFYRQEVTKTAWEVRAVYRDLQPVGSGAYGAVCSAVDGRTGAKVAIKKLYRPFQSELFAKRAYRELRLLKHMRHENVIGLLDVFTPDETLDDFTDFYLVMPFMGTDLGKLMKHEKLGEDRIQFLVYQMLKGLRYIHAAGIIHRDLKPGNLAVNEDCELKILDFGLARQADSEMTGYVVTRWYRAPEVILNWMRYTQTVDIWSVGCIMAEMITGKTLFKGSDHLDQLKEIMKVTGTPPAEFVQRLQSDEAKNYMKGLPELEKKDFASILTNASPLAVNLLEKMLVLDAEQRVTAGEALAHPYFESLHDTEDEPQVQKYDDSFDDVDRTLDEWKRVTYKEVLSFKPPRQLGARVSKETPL
The data set can be described thus: Inhibition of p38-gamma.

In data set [17] the target is T2, Nuclear receptor subfamily 1 group I member 2. The data set can be described thus: Transactivation of human PXR expressed in HepG2 cells at 2 uM after 24 hrs by luciferase reporter gene assay relative to rifampin. The class given is cell-based. To be noted: hepg2, 24 h. Put shortly:
as §1

The subject of data set [18] is Rattus norvegicus. The data set can be described thus: Antiarthritic activity against porcine type 2 collagen-induced arthritis in po dosed Lewis rat model assessed as reduction of paw swelling administered qd for 7 days relative to control. Type of data set: functional. The procedure, abridged:
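Arthritis induced by intradermal porcine type II collagen emulsified 1:1 in incomplete Freund's adjuvant; rats grouped at disease onset (day 0, 10-12 days after immunization). Oral dosing once daily for 7 days in vehicle 15% HPBCD, 1% HPMC, 1% Pluronic F68, pH 2.2.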

A further data set deals with V79. Kind of data set: Genotoxicity in Chinese hamster V79 cells by micronucleus test. Type of data set: toxicity, cell-based, Cricetulus griseus.

T3 sequence (Q15759 whole entry): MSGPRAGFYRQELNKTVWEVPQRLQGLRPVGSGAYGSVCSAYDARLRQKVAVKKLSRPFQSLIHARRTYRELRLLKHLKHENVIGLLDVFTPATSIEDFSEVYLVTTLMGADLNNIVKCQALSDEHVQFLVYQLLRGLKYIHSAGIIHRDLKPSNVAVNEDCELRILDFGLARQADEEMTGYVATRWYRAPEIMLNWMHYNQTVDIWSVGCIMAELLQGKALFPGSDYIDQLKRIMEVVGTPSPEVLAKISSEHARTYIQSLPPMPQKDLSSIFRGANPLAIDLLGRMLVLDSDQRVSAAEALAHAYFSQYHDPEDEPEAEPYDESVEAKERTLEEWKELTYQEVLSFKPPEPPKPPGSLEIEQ
Platelet-derived growth factor receptor alpha, sequence (P16234 whole entry): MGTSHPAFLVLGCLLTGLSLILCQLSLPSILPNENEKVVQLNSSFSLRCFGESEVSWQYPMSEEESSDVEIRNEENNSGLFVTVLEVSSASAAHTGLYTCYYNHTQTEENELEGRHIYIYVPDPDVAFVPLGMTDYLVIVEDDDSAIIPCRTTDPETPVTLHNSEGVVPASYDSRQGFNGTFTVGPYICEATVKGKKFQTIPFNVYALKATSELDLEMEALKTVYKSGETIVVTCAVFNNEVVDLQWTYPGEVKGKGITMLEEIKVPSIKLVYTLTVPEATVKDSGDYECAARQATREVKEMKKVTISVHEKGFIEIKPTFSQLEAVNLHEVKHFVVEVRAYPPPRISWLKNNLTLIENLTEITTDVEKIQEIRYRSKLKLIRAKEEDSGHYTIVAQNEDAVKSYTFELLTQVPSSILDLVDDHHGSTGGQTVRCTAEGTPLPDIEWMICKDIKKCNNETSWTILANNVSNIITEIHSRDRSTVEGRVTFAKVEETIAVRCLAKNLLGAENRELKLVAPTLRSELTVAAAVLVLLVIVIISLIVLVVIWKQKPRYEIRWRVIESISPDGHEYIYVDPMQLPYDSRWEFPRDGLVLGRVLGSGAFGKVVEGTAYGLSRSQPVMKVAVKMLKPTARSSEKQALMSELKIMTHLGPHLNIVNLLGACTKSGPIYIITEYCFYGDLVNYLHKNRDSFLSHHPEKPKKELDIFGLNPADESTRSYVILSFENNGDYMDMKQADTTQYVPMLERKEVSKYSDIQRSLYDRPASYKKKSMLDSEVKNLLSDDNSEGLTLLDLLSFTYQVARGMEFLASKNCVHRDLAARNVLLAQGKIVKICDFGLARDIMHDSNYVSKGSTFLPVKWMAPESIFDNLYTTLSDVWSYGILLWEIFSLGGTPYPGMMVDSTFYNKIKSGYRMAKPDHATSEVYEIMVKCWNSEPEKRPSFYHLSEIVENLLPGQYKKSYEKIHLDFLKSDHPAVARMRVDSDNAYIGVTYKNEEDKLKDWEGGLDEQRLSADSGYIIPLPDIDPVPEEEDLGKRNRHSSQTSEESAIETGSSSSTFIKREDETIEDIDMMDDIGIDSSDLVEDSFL
RAF proto-oncogene serine/threonine-protein kinase, sequence (P04049 whole entry): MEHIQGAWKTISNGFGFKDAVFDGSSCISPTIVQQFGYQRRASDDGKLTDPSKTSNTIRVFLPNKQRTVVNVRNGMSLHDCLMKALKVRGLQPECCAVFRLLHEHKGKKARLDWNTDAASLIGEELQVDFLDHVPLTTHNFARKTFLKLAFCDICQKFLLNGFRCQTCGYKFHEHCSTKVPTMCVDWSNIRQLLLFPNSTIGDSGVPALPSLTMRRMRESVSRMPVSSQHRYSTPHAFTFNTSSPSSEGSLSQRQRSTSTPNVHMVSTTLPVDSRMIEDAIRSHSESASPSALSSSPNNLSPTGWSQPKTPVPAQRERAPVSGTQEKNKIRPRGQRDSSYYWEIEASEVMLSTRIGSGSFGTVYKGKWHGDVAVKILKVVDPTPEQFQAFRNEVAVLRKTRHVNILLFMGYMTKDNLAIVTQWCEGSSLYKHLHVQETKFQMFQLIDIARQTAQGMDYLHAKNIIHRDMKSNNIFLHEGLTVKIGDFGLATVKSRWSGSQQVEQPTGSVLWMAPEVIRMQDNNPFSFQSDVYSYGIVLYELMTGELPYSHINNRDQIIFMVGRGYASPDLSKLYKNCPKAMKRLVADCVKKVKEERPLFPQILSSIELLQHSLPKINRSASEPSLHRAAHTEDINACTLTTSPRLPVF

For `Cc1ccc(C(=O)NC2CC2)cc1-c1cc2cnn(-c3c(F)cccc3F)c2n(C)c1=O`, the Activity entry is “Not Active” on Cytochrome P450 2B6; 13% in [7]; 5% in data set [17]; “Dose-dependent effect” in the data set on Rattus norvegicus [18]; “Non-toxic” in the data set on V79. The molecule further gave a concentration at 24 h in [1] of 4.4 nM. Also, in data set [2], the clearance is 3.67 mL/min/kg. In the data set on Blood, the IC50 was 1.7 nM. In addition, the Vd in [3] worked out at 0.837 L/kg. Besides, the fraction unbound was 0.087 in [4] and 0.079 in data set [6]. This molecule also displayed a total exposure AUC(0-inf) in data set [5] of 3990 ng·h/mL. For the same molecule, the 50% effective dose (ED50) with Rattus norvegicus [8] and in the data set on Rattus norvegicus [18] (168 h) was at most 0.01 mg/kg each time. The half-life in data set [9] was 2.7 h. The molecule further registered a Kd in data set [10] of 0.67 nM. Further, in data set [11], the bioavailability was found to be 43%. Also, the inhibition in data set [12] and in [14] was under 50% each time. In addition, the Ki worked out at 2.5 nM in data set [13] and 3500 nM in data set [16]. Besides, the area under the curve AUC(0-t) in data set [15] is 0.18 µM·h. In addition, the apical-to-basolateral permeability (Papp A→B) in the data set “in vitro” was 27 ×10⁻⁶ cm/s.

The values are drawn from ChEMBL document CHEMBL1156338 (J Med Chem, 2010).
